This passage reports Activity, Stability and logD results from ChEMBL document CHEMBL1155193, “Acyloxymethyl esterification of nodularin-R and microcystin-LA produces inactive protoxins that become reactivated and produce apoptosis inside intact cells” (J Med Chem, 2009).

In general, logD refers to lipophilicity at a set pH, counting ionised and neutral species.

Active and inactive are the calls of the source. No cut-off for these calls is given here. Starred links: 1 amine or outer side, 2 acyl side, 3 side chain; linkers in the order of their positions; H or OH if unused. Positions of bridges follow the written chain, without caps; N, C: chain ends. Non-standard residues stand in square brackets, D forms with d. Residues, ends and D or L forms follow the SMILES beside them. Adda = CO[C@@H](Cc1ccccc1)[C@@H](C)/C=C(C)/C=C/[C@H](N[*:1])[C@H](C)C(=O)[*:2]; X1 = CC(C)C[C@H](N[*:1])C(=O)C[C@@H](C(=O)O)[C@H](C)C(=O)[*:2]; dAsp(3S-Me) = C[C@H](C(=O)[*:3])[C@@H](N[*:1])C(=O)[*:2]; d(γGlu) = O=C(O)[C@@H](CCC(=O)[*:2])N[*:1]; NMeDha = C=C(NC)C(=O)O

For data set [1], the target named is Serine/threonine-protein phosphatase 2A catalytic subunit alpha isoform (Oryctolagus cuniculus) (UniProt P67777). As to the kind of experiment: Displacement of [125]MC-YR from rabbit skeletal muscle protein phosphatase 2A after 1 hr. In kind it is tissue-based. The following applies: Muscle tissue.
In data set [2] the test system is NIH3T3. As to the kind of experiment: Induction of apoptosis in Swiss mouse 3T3 cells up to 120 uM after 3 hrs by Hoechst 33342 staining-based fluorescence microscopy. In kind it is cell-based. The following applies: nih3t3, 3 h. Summed up:
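Swiss 3T3 mouse fibroblasts kept in RPMI with 10% FCS at 37 °C, 5% CO₂. About 7000 cells per well were exposed to various toxin concentrations for 3 h in fresh serum-free medium. The incubation was stopped with buffered formaldehyde containing Hoechst 33342, and apoptosis was scored by fluorescence and DIC microscopy. Mean ± SEM of three experiments.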

Data set [3] in a line: Stability assessed as formation of nodularin-R by HPLC analysis in presence of pig liver esterase. It counts as ADME. Conditions: isolated protein.
In data set [4] the test system is NIH3T3. Description: Induction of apoptosis in Swiss mouse 3T3 cells assessed as appearance of apoptotic morphology at 100 uM injected directly into intact cells after 3 hrs by Hoechst 33342 staining-based fluorescence microscopy in presence of esterase. It counts as cell-based. The following applies: nih3t3, 3 h.
Data set [5] in a line: Lipophilicity, logD at pI. In kind it is physicochemical. Conditions: octanol/water. Summed up: (§1)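 In silico estimate under a standard ionic condition (0.1 M Cl⁻, 0.1 M Na⁺/K⁺) at pI and at pH 7.4. pKa was estimated in macro mode at 310 K.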
Data set [6] in a line: Lipophilicity, logD at pH 7.4. In kind it is physicochemical. The following applies: buffer. In short, it runs like this: as §1
The test system of data set [7] is Hepatocyte. As to the kind of experiment: Cytotoxicity against Wistar rat hepatocytes harboring transporter Oatp1b2 assessed as appearance of polarized cell blebbing at 60 nM after 90 mins by differential interference contrast microscopy. The following applies: 1.5 h, 0.06 µM. It counts as ADME, cell-based.
For data set [8], the system named is Hepatocyte. Description: Cytotoxicity against Wistar rat hepatocytes harboring transporter Oatp1b2 assessed as appearance of polarized cell blebbing at 80 nM after 90 mins by differential interference contrast microscopy. Conditions: 1.5 h, 0.08 µM. It counts as ADME, cell-based.
For data set [9], the system named is Hepatocyte. As to the kind of experiment: Cytotoxicity against Wistar rat hepatocytes harboring transporter Oatp1b2 assessed as appearance of polarized cell blebbing at 4 uM after 90 mins by differential interference contrast microscopy. The following applies: 1.5 h. It counts as ADME, cell-based.
Data set [10] relates to Hepatocyte. Description: Cytotoxicity against Wistar rat hepatocytes harboring transporter Oatp1b2 assessed as appearance of polarized cell blebbing at 0.2 uM after 90 mins by differential interference contrast microscopy. It counts as ADME, cell-based. Conditions: 1.5 h.

Sequence of Serine/threonine-protein phosphatase 2A catalytic subunit alpha isoform (Oryctolagus cuniculus) (P67777 whole entry, canonical isoform): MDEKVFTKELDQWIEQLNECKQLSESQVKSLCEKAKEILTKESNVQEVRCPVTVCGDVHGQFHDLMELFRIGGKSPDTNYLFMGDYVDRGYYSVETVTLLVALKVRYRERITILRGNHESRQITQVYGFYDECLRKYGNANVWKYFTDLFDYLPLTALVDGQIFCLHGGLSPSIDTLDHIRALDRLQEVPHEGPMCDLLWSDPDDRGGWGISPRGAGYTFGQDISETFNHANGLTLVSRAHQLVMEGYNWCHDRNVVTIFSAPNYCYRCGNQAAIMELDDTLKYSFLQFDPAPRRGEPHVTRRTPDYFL

Regarding `C/C=C1/NC(=O)CC[C@H](C(=O)OCOC(C)=O)NC(=O)[C@@H](C)[C@H](/C=C/C(C)=C/[C@H](C)[C@H](Cc2ccccc2)OC)NC(=O)[C@H](CCCNC(=N)N)NC(=O)[C@@H](C)[C@H](C(=O)OCOC(C)=O)NC1=O`, the result in data set [1] was inactive. For the same compound, the Activity in the data set on NIH3T3 [2] was less than 20%; in the data set on NIH3T3 [4] it was “Toxic”; in the data set on Hepatocyte [7] it was “Toxic”. Moreover, the Stability entry in [3] is “Unstable”. Moreover, the logD in [5] is 0.4; in data set [6] (read-out: logD) it was -2.

As for `C/C=C1/C(=O)N[C@@H](C(=O)O)[C@H](C)C(=O)N[C@@H](CCCNC(=N)N)C(=O)N[C@@H](/C=C/C(C)=C/[C@H](C)[C@H](Cc2ccccc2)OC)[C@H](C)C(=O)N[C@@H](C(=O)O)CCC(=O)N1C` [NODULARIN], the Activity result in the data set on NIH3T3 [4] and in the data set on Hepatocyte [8] was “Toxic” each time. This compound had a logD in [5] of -3.1.

As to `C/C=C1/NC(=O)CC[C@H](C(=O)OCOC(=O)CC)NC(=O)[C@@H](C)[C@H](/C=C/C(C)=C/[C@H](C)[C@H](Cc2ccccc2)OC)NC(=O)[C@H](CCCNC(=N)N)NC(=O)[C@@H](C)[C@H](C(=O)OCOC(=O)CC)NC1=O`, the Activity was less than 20% in the data set on NIH3T3 [2], “Toxic” in the data set on NIH3T3 [4] and “Toxic” in the data set with Hepatocyte [7]. Also, the Stability entry in [3] was “Unstable”. Besides, the logD is 1.6 in data set [5] and -0.7 in data set [6] (read-out: logD).

Turning to `C/C=C1/NC(=O)CC[C@H](C(=O)O)NC(=O)[C@@H](C)[C@H](/C=C/C(C)=C/[C@H](C)[C@H](Cc2ccccc2)OC)NC(=O)[C@H](CCC/N=C2/N=C(c3ccccc3)C(O)N2)NC(=O)[C@@H](C)[C@H](C(=O)O)NC1=O` (some centres undefined), the values for the Activity in the data set with NIH3T3 [2], with NIH3T3 [4] and in the data set on Hepatocyte [9] were less than 20%, “Toxic” and “Toxic”, respectively. For the same compound, the logD in [5] is -1.4; in [6] it was -4.8.

For the compound `C=C1C(=O)N[C@H](C)C(=O)N[C@@H](CC(C)C)C(=O)N[C@@H](C(=O)O)[C@H](C)C(=O)N[C@@H](CCCNC(=N)N)C(=O)N[C@@H](/C=C/C(C)=C/[C@H](C)[C@H](Cc2ccccc2)OC)[C@H](C)C(=O)N[C@@H](C(=O)O)CCC(=O)N1C` [MICROCYSTIN-LR] (R[Adda][d(γGlu)][NMeDha][dA]L[dAsp(3S-Me)]-OH; lactam N-7), the Activity entry in the data set on NIH3T3 [4] and in the data set on Hepatocyte [10] was “Toxic” in each case.

In data set [5], `C=C1C(=O)N[C@H](C)C(=O)N[C@@H](CC(C)C)C(=O)C[C@@H](C(=O)O)[C@H](C)C(=O)N[C@@H](C)C(=O)N[C@@H](/C=C/C(C)=C/[C@H](C)[C@H](Cc2ccccc2)OC)[C@H](C)C(=O)N[C@@H](C(=O)O)CCC(=O)N1C` [MICROCYSTIN-LA] ([NMeDha][dA][X1]A[Adda][dE]-OH; lactam N-6) displayed a pH-dependent lipophilicity (logD) of 0.3.
